# This is a sample that favours compounds with a hit; in the whole collection about 0.9% have one here.
# MT1-MMP act inh: inhibitors of human MT1-MMP activation; P50281; HT1080 RFP-PRO-GFP cells, GFP/RFP ratio fluorescence, overnight; percent of plate control window, DMSO zero; GFP/RFP ratio change, % at 20 µM; 360,000 tested, 0.061% active;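 active means GFP/RFP ratio change of at least 30% with cell ATP level not reduced by more than half and red fluorescence within 50% of control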
#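 Assay system: HT1080 RFP-PRO-GFP cells | Dosing: 20 µM single dose, 1% DMSO | Incubation: Cells overnight before dosing, compound overnight, 37 °C, 5% CO2 | Evaluation: GFP/RFP fluorescence ratio | Control set: DMSO-only wells and HT1080 RFP-L50D-GFP cell wells as references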
# Tn7 DDE FP: disrupts Tn7 cyclic peptide binding to fibrin D-Dimer-E complex. P02675. FP displacement of FITC-Tn7 peptide from fibrin DD(E); 0% = median of compound wells per plate. inhibition, % at 8.3 µM. 370,000 tested, 0.13% active. AID 720508;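 active means inhibition above the mean of compounds falling within the control limits plus 3 SD of them, cut at about 14% in these data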;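 further: 0% = plate median of compound wells and 100% = 10 µM Aha-Tn7 peptide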
#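 system = human fibrin DD(E) protein | quantity = DD(E) 2 µM final | medium = Tris/NaCl/CaCl2 buffer, pH 7.8 | also added = labelled Tn7 tracer, 0.1 µM | compound dosing = single point at 8.3 µM | timing = compound with protein 10 min, then 3 h after probe, room temperature | signal = FP measurement | benchmarks = Aha-Tn7 high control | repeats = one replicate per compound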
# DDE Tn6 FP inh: disrupts Tn6 cyclic peptide binding to fibrin D-Dimer-E complex; Fibrin DD(E) TRITC-Tn6 fluorescence polarization displacement; inhibition, % at 8.3 µM; 370,000 tested, 0.21% active; AID 720509;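 active means inhibition above a per-campaign cutoff: mean of compounds within control limits plus 3 SD, cut at about 15% in these data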;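 further: 0% = median of all compound wells on the plate and 100% = blocking peptide control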
# DAGLB inh: blocks human DAGLB lipase activity; inhibition, % at 5.17 µM; Q8NCG7; AID 504411; HEK293T DAGLB membrane lysate, EnzChek fluorogenic substrate; 340,000 tested, 0.059% active; in the data active means inhibition above about 34%;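 further: 0% = enzyme with vehicle and 100% = wells lacking enzyme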
# Target sequence (Q8NCG7 whole entry, looked up): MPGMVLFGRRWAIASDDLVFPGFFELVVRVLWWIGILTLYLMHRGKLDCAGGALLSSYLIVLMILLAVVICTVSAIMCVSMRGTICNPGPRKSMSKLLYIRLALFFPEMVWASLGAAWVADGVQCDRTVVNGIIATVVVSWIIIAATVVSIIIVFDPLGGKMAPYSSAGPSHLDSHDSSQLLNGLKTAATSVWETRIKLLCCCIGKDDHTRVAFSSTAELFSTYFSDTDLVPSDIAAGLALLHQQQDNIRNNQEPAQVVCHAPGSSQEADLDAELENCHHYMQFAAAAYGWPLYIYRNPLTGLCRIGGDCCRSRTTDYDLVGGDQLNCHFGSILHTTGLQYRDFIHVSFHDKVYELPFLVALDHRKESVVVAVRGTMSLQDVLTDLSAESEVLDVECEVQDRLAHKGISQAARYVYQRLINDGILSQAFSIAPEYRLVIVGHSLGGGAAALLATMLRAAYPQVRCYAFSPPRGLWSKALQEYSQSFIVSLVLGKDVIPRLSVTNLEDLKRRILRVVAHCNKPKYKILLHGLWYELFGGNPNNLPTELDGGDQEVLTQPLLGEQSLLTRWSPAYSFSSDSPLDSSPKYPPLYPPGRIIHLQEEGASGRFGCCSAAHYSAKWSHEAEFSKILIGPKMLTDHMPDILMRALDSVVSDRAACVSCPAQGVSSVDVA
# PolyA inhibitor: yeast polyadenylation inhibition | S. cerevisiae SKY197-pL101 polyadenylation reporter, beta-gal luminescence; efflux-impaired pdr1/pdr3 knockout yeast; score 100 = 6 SD above DMSO | activity score, % at 12 µM | 300,000 tested, 0.02% active;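 active means lowest replicate activity score at least 50, where 100 means six control SD above control mean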;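 further: yeast exposed to compound for 9 h at 30 °C; higher score means more reporter readthrough which indicates perturbed polyadenylation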
# SKN-1 inh: blocks SKN-1 activity in C. elegans | C. elegans VP596 Pgst-4::GFP/RFP ratio, acrylamide-induced, 24 h | inhibition, % at 21.8 µM | 360,000 tested, 0.49% active;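 active means interference check ratio from 0.5 to 1.5 plus GFP to RFP signal ratio inhibition reaching or exceeding a fixed threshold, cut at about 30% in these data, passing the limit was not always enough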
# Tn6 DDE ctr: counter-screen for inhibitors of Tn6 peptide binding to fibrin DD(E) | AID 720621 | 680 tested, 2% active | inhibition, % at 8.3 µM | TRITC-Tn6 fluorescence polarization displacement; 0% = median of compound wells, not DMSO | shares compounds with DDE Tn6 FP inh;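 active means inhibition above the mean of test compounds lying between the control limits plus 3 SD of those, cut at about 14% in these data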;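 further: 0% = median of compound wells and 100% = wells with Aha-Tn7 blocking peptide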
# Tn6 DDE conf: confirmation of inhibitors of Tn6 binding to human fibrin DD(E); FP displacement of TRITC-Tn6 peptide from DD(E); 0% = per-plate median of test wells; AID 720631; 680 tested, 10% active; inhibition, % at 8.3 µM; shares compounds with DDE Tn6 FP inh;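 active means inhibition above the mean of compounds lying within the control limits plus 3 SD, cut at about 16% in these data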;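 further: 100% = high control wells holding a competing inhibitor peptide at 10 µM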
# * marks the source's active call; other numbers are inactive results; . = no result shown; + = active, no number.
SMILES,MT1-MMP act inh,Tn7 DDE FP,DDE Tn6 FP inh,DAGLB inh,PolyA inhibitor,SKN-1 inh,Tn6 DDE ctr,Tn6 DDE conf
CNC(=S)N/N=C/c1cc(Br)cc(Br)c1O,4,-1,-4,17,-35,10,.,.
Cc1cc(C)c2cccc(N)c2n1,-15,3,7,0,-8,10,.,.
C=CCn1c(CC#N)nnc1N1CCOCC1,4,5,16*,1,15,10,3,1
Cc1ccc(C)c(-n2nnnc2SCC(=O)NNC(=O)c2ccco2)c1,0,5,20*,2,22,10,-3,-5
CCS(=O)(=O)NCc1ccc2c(c1)cc(C)n2C,6,1,7,6,-12,18,.,.
Cc1c(Cl)cn2c(=O)cc(CN3CCN(c4ccccc4)CC3)nc2c1Cl,-7,6,15*,2,-19,16,6,2
COC(=O)CCC(=O)OC1(C)C(=O)C=C2C=C(C3CC3)N(C3CCCC3)C=C2C1=O (centres undefined),1,-7,20*,-2,0,3,-6,-9
CN(C)N1C(N)=C(C#N)C(c2cccc(Cl)c2)C2=C1CCCC2=O (centres undefined),2,6,9,1,-4,14,.,.
N#Cc1ccccc1N1CCN(C(=O)C2CCN(c3ncnc4c3sc3cccc(F)c34)CC2)CC1,.,-3,3,.,.,.,.,.
CC(=O)Oc1c(Cl)cc(Cl)cc1/C=C/c1ccc2ccccc2n1,-265,2,-8,-4,-2,12,.,.
CN(Cc1ccccc1)C(=O)OCc1cn(Cc2ccc(F)cc2F)nn1,.,2,17*,.,.,.,6,5
CCCCNC(=O)C1CCCN1C(=O)Nc1cc(Cl)cc(Cl)c1 (centres undefined),.,6,-5,.,.,.,.,.
COc1cccc(C(=O)Nc2cccc(NC(=O)c3ccccc3Cl)c2)c1,2,-1,0,1,10,5,.,.
CC1N(C)c2cc(NC(=O)c3ccco3)ccc2C1(C)C (centres undefined),59,-20,+,7,-12,82,2,5
O=C(Nc1nccs1)c1ccc(COc2c(F)c(F)cc(F)c2F)o1,0,-1,-3,-2,.,-14,.,.
CCC(=O)N1CCc2cc(Br)c(S(=O)(=O)NCCCN(C)Cc3ccccc3)cc21,.,1,-3,.,.,.,.,.
COC(=O)CNC(=O)COc1ccccc1,-2,-6,-4,1,-2,1,.,.
COc1ccc(-c2cc(C(=O)NN=Cc3cccn3C)[nH]n2)cc1,.,6,-4,.,.,.,.,.
CC(C)(C)C(=O)NC1CCCCN(Cc2cccc(Cl)c2)C1=O (centres undefined),.,4,6,.,.,.,.,.
Clc1ccc([C@H]2OC[C@@]3(CNCc4ccc5c(c4)OCO5)CS[C@H](c4ccc(Cl)cc4)N23)cc1,.,7,1,.,.,.,.,.
Cc1cn([C@H]2C[C@H](O)[C@@H](/C=C/C(=O)NCCC(C)C)O2)c(=O)[nH]c1=O,2,-7,15*,.,.,3,-9,-11
Cc1cc2c(NC(=O)Nc3ccc(C(F)(F)F)cc3)cccc2nn1,8,-2,108*,0,-2,5,12,11
N[C@H](C(=O)N[C@@H](Cc1ccccc1)C(=O)N1CCC2CCN(S(=O)(=O)c3ccccc3)CC21)c1ccccc1 (some centres undefined),.,9,-4,.,.,.,.,.
Cc1cc(Sc2nc(NC(C)(C)C)nc(N3CCOCC3)n2)nc(Cl)n1,-3,0,17*,-2,3,0,5,-1
Cc1cc(N/N=C/c2ccco2)c2ccccc2n1,3,6,17*,1,-9,7,1,0
